Experimental findings from the array DNA melting data of Ke et al. (doi:10.1101/2024.01.08.574731) are described below.

A short description of data set [1]: folding enthalpy; higher = less favourable; fluorescence melt of hairpins on a sequencing array, two-state fit. Conditions: sodium 0.088 M. Summed up: (§1)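 Library hairpins on a sequenced MiSeq flow cell carried annealed Cy3 and quencher oligos, and their Cy3 fluorescence was imaged in 50 mM Na-HEPES pH 8.0 with 25 mM NaCl, in 2.5 °C steps up to 60 °C. Signals were normalised to Cy3 before quenching and to control constructs. Melting temperature and folding enthalpy were obtained from bootstrapped two-state fits, combined by inverse-variance weighting across four replicates, and the fitted temperatures were then raised by 9.35 °C to match UV melts.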

The nature of data set [2]: melting temperature; fluorescence melt of hairpins on a sequencing array, two-state fit, raised by 9.35 °C to match UV melts. Conditions: sodium 0.088 M. Summed up:
as §1

Take GCTAGGCGAAAGCCTTGC ((.((((....)))).)): the folding enthalpy in data set [1] was -21.1 kcal/mol. Also, in data set [2], the Tm was determined as 61.8 °C.

For the sequence GCTAGGCGAAAGCGTGGC ((.(.((....)).).)), the folding enthalpy in data set [1] was -19.5 kcal/mol. Moreover, the Tm in data set [2] was found to be 49.8 °C.

GCTAGGCGAAAGCTTAGC ((((.((....)).)))): the folding enthalpy in data set [1] was -31.1 kcal/mol. For the same sequence, the Tm in data set [2] is 61 °C.

Turning to GCTAGGGAAACCTAGC ((((((....)))))), the folding enthalpy in data set [1] was -36.9 kcal/mol. The Tm in data set [2] turned out to be 58.4 °C.

Take GCTAGTCGAAAGACAGC (((.(((....)))))): the folding enthalpy in data set [1] was -24.8 kcal/mol. Besides, in data set [2], the Tm was determined as 52.1 °C.

On to GCTAGTGGAAACACCAGC (((.(((....))).))), for which the folding enthalpy in data set [1] was -23.6 kcal/mol. For the same sequence, the Tm in data set [2] stood at 39.2 °C.

On to GCTATAACGAAAGTTAGC (((..(((....)))))), for which the folding enthalpy in data set [1] is -19.8 kcal/mol. Besides, the Tm in data set [2] was determined as 37.5 °C.

Consider GCTATACGAAAGTACAGC (((.(((....))).))), for which the folding enthalpy in data set [1] is -30.2 kcal/mol. In addition, the Tm in data set [2] is 41.8 °C.

Turning to GCTATACGAAAGTAGAGC (((.(((....))).))), the folding enthalpy in data set [1] was -38.3 kcal/mol. Besides, in data set [2], the Tm came out at 53.4 °C.

With GCTATAGAAATATAGC ((((((....)))))), the folding enthalpy in data set [1] is -32.9 kcal/mol. Besides, the Tm in data set [2] amounted to 42.8 °C.

As to GCTATAGGAAACTATAGC (((((((....))))))), the folding enthalpy in data set [1] is -39.5 kcal/mol. Moreover, the Tm in data set [2] came to 53.2 °C.

In the case of GCTATAGGAAACTGTAGC ((((.((....)).)))), in data set [1], the folding enthalpy is -32.8 kcal/mol. The Tm in data set [2] came to 43.5 °C.

As for GCTATATCGAAAGATAGC (((..(((....)))))), the folding enthalpy in data set [1] is -25.2 kcal/mol. In addition, in data set [2], the Tm stood at 36.2 °C.

Take GCTATCGAAAGATAAGC ((((((....))).))): the folding enthalpy in data set [1] was -26.7 kcal/mol. Further, the Tm in data set [2] was 45 °C.

Turning to GCTATCGAAAGATCCAGC ((((((....)))..))), the folding enthalpy in data set [1] was -13.3 kcal/mol. For the same sequence, the Tm in data set [2] was 26.1 °C.

Regarding GCTATCGAAAGATTGAGC ((((((....)))..))), the folding enthalpy in data set [1] is -20.5 kcal/mol. Further, the Tm in data set [2] is 32.9 °C.

On to GCTATCGCGAAAGCGAGC (((..(((....)))))), for which the folding enthalpy in data set [1] was -10.3 kcal/mol. The Tm in data set [2] came out at 39.2 °C.

As for GCTATCGGAAACGATAAC (.(((((....))))).), the folding enthalpy in data set [1] was -17.4 kcal/mol. Further, in data set [2], the Tm stood at 34.5 °C.

As for GCTATCGGAAACGATAGC (((((((....))))))), the folding enthalpy in data set [1] was -52.4 kcal/mol. Also, the Tm in data set [2] is 64.3 °C.

For GCTATGCGAAAGCAAGGC ((..(((....)))..)), the folding enthalpy in data set [1] was -18.4 kcal/mol. Further, in data set [2], the Tm is 42.5 °C.

In the case of GCTATGCGAAAGCACCGC ((..(((....)))..)), the folding enthalpy in data set [1] is -8.22 kcal/mol. In addition, in data set [2], the Tm was 31.9 °C.

GCTATGCGAAAGCCAAGC (((..((....))..))): in data set [1], the folding enthalpy was -16.7 kcal/mol. In addition, the Tm in data set [2] stood at 36.5 °C.

As for GCTATGCGAAAGCCTCGC ((.(.((....)).).)), the folding enthalpy in data set [1] was -11.5 kcal/mol. In data set [2], the Tm was found to be 32.2 °C.

Take GCTATGCGAAAGCGTAGC ((((.((....)).)))): in data set [1], the folding enthalpy was -34.5 kcal/mol. The Tm in data set [2] came out at 65.7 °C.

Turning to GCTATGGGAAACCATGGC ((.((((....)))).)), in data set [1], the folding enthalpy was -41 kcal/mol. Further, the Tm in data set [2] stood at 50.9 °C.

Take GCTATGGGAAACTATAGC (((((.(....).))))): the folding enthalpy in data set [1] is -33.3 kcal/mol. For the same sequence, in data set [2], the Tm came out at 43.7 °C.

In the case of GCTATTGGAAACAACAGC (((.(((....))).))), the folding enthalpy in data set [1] is -16.9 kcal/mol. Besides, the Tm in data set [2] was found to be 33.7 °C.

GCTATTGGAAACAATGGC ((.((((....)))).)): in data set [1], the folding enthalpy was -36.1 kcal/mol. For the same sequence, in data set [2], the Tm was 45.7 °C.

Consider GCTATTTCGAAAGAAAGC (((..(((....)))))), for which the folding enthalpy in data set [1] was -12.5 kcal/mol. Besides, the Tm in data set [2] turned out to be 28.3 °C.

In the case of GCTCAGCCGAAAGGCAGC (((..(((....)))))), in data set [1], the folding enthalpy is -13.1 kcal/mol. Moreover, in data set [2], the Tm stood at 41.1 °C.

With GCTCAGCGAAAGCTCGGC ((..(((....)))..)), in data set [1], the folding enthalpy is -14.5 kcal/mol. The Tm in data set [2] is 39.5 °C.

Regarding GCTCAGGGAAACCTGAAC (.(((((....))))).), the folding enthalpy in data set [1] is -17.4 kcal/mol. Further, the Tm in data set [2] was 37.7 °C.

As to GCTCAGGGAAACCTGGGC ((.((((....)))).)), the folding enthalpy in data set [1] was -39.6 kcal/mol. Moreover, in data set [2], the Tm came to 54.4 °C.

On to GCTCATACGAAAGTAAGC (((..(((....)))))), for which, in data set [1], the folding enthalpy was -9.13 kcal/mol. Moreover, in data set [2], the Tm is 28 °C.

Turning to GCTCATGAAAATGAGC ((((((....)))))), the folding enthalpy in data set [1] is -38.5 kcal/mol. The Tm in data set [2] was found to be 63.6 °C.

On to GCTCCACGAAAGTGAAGC (((.(((....))).))), for which the folding enthalpy in data set [1] is -30.2 kcal/mol. Besides, the Tm in data set [2] was 51.2 °C.
